The term IC50 denotes the point on the concentration scale where inhibition reaches its midpoint. As a reminder, the GI50 is the concentration at which growth is held to half of that of the control.

Molecules are shown by their SMILES.

Cytochrome P450 2C19, sequence (P33261 whole entry): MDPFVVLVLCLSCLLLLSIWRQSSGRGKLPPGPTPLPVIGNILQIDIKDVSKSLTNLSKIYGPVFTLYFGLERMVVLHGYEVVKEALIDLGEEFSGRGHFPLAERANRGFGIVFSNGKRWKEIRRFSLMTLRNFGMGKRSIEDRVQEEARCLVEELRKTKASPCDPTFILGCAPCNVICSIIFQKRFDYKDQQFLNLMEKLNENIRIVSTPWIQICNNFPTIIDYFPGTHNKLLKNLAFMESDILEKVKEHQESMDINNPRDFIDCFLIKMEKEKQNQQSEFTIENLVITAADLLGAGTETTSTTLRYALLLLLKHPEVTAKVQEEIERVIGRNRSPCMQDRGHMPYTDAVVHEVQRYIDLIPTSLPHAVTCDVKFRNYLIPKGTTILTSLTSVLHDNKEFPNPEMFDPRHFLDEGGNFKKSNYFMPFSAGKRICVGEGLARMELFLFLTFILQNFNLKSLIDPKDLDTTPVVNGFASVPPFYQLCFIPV
Voltage-gated inwardly rectifying potassium channel KCNH2, sequence (Q12809 whole entry): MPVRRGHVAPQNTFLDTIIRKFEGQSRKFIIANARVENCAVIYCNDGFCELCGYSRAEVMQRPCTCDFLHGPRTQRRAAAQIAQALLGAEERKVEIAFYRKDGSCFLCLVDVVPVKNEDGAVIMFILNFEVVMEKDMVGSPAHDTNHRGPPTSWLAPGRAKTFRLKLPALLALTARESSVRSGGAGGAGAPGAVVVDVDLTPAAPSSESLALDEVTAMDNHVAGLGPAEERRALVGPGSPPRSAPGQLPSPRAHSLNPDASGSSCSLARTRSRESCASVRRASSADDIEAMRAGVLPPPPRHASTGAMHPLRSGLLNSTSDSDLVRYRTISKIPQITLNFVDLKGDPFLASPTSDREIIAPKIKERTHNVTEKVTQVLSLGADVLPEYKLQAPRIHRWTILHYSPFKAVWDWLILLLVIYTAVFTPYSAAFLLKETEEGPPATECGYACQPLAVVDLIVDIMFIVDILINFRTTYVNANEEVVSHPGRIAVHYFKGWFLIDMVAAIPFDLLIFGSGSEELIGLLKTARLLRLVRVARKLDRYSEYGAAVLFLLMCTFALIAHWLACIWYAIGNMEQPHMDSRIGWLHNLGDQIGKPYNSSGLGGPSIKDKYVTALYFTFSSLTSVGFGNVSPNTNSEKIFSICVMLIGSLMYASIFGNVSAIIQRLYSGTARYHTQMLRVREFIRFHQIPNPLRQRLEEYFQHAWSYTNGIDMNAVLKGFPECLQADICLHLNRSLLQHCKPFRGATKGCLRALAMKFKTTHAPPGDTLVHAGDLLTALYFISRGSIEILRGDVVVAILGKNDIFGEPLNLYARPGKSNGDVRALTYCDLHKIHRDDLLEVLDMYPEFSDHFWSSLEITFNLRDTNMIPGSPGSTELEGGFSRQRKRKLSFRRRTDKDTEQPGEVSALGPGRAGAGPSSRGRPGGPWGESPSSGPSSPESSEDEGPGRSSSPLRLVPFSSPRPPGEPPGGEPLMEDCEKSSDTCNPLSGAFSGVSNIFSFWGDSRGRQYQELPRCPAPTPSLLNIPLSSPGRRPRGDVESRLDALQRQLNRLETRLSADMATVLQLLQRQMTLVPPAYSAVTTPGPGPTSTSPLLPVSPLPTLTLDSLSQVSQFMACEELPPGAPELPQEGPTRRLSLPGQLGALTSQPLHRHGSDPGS
Cytochrome P450 2D6, sequence (P10635 whole entry): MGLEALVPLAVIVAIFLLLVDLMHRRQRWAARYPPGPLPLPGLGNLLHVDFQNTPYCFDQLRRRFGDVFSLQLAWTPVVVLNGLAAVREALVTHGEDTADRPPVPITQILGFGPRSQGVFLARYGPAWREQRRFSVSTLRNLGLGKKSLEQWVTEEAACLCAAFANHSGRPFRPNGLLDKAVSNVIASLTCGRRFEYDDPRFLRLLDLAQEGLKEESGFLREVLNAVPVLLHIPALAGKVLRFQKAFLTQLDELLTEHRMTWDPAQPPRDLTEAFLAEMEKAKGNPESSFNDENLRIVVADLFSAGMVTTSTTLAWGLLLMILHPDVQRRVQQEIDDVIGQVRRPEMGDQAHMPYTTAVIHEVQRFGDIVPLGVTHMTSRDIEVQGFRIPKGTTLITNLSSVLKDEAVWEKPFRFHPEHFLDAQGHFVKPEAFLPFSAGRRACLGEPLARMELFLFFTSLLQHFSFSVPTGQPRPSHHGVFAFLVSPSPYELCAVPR
Cytochrome P450 3A4, sequence (P08684 whole entry): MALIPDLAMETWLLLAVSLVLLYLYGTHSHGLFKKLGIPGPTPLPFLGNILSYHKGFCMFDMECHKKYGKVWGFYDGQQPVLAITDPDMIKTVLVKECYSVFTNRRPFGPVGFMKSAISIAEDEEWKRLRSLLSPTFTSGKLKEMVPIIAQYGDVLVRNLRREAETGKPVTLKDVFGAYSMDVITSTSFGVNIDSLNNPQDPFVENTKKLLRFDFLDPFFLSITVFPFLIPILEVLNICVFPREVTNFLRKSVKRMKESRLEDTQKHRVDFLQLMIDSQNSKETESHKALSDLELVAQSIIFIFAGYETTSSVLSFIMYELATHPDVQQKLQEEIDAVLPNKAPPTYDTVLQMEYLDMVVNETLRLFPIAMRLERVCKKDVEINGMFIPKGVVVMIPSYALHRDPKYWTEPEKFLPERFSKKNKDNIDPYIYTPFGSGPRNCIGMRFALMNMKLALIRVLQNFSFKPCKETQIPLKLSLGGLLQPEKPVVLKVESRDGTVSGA

The target of one data set is Cytochrome P450 2C9 (Homo sapiens, UniProt P11712). As to the kind of experiment: Inhibition of human CYP2C9 expressed in baculovirus infected insect cells using beetle D-luciferin as substrate preincubated for 30 mins followed by NADPH addition and measured after 30 mins by CYP450-Glo assay.
Cytochrome P450 2C9, sequence (P11712 whole entry): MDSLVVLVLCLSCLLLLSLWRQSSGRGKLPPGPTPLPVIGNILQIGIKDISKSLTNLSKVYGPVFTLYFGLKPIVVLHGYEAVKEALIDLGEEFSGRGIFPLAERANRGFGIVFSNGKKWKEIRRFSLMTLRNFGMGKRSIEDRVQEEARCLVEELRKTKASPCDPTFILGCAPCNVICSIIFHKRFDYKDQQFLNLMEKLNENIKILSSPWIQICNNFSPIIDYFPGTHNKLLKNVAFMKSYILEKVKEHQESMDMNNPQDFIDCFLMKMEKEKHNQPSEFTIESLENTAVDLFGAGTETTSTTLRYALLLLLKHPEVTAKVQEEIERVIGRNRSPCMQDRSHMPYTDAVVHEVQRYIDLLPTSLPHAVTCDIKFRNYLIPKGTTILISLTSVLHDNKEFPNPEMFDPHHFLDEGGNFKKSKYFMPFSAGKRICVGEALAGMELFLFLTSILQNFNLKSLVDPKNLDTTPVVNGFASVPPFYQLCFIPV
Conditions: not given
For the compound `COC(=O)C1CCN(C(=O)c2ccc(CS(=O)(=O)c3ccc4nc(N)sc4c3)cc2)CC1`, the IC50 was below 10 µM.

`Nc1nc2c(C(=O)NCc3ccc(Cl)c(Cl)c3)cc(O)c(O)c2s1`: the IC50 was above 25 µM.

For a further data set, the system named is Trypanosoma cruzi. Nature of the data set: Growth inhibition of trypomastigote form of Trypanosoma cruzi Y infected in human U2OS cells at 50 uM measured after 72 hrs by DRAQ5 DNA dye based confocal microscopic analysis relative to control. Format: organism-based. Particulars: Trypanosoma cruzi, Y, U2OS, read-out: GI.
For the compound `Nc1nc2c(C(=O)NCc3ccc(Cl)c(Cl)c3)cc(O)c(O)c2s1`, the inhibition at 50 µM is 18.3%.

Still in this data set, the particulars now being: trypanosoma cruzi, 50 µM.
On to `COC(=O)C1CCN(C(=O)c2ccc(CS(=O)(=O)c3ccc4nc(N)sc4c3)cc2)CC1`, for which the “growth inhibition (GI)” value is on record as “Non-Toxic”.

System in the next data set: not listed separately
Nature of the data set: Cytotoxicity against human U2OS cells assessed as reduction in cell number. Format: cell-based.
Conditions: not given
For `COC(=O)C1CCN(C(=O)c2ccc(CS(=O)(=O)c3ccc4nc(N)sc4c3)cc2)CC1`, the GI50 is above 25 µM.

For the compound `Nc1nc2c(C(=O)NCc3ccc(Cl)c(Cl)c3)cc(O)c(O)c2s1`, the GI50 was above 25 µM.

System in the next data set: not listed separately
Nature of the data set: Cytotoxicity against human A549 cells after 48 hrs by Celltiter-glo assay. In kind it is cell-based.
Conditions: not given
Take `COC(=O)C1CCN(C(=O)c2ccc(CS(=O)(=O)c3ccc4nc(N)sc4c3)cc2)CC1`: the GI50 at 48 h is above 25 µM.

Compound `Nc1nc2c(C(=O)NCc3ccc(Cl)c(Cl)c3)cc(O)c(O)c2s1` showed a GI50 at 48 h above 25 µM.

Another data set has as its system Trypanosoma brucei. Nature of the data set: Growth inhibition of Trypanosoma brucei bloodstream forms at 10 uM measured after 72 hrs by resazurin-based fluorescence assay relative to control. Particulars: Trypanosoma brucei, read-out: GI. Format: organism-based. A general note: Alamar Blue is a resazurin reagent that responds to reducing activity.
Consider `Nc1nc2c(C(=O)NCc3ccc(Cl)c(Cl)c3)cc(O)c(O)c2s1`, for which the inhibition at 10 µM stood at 16%.

Still in this data set, the particulars now being: trypanosoma brucei, 10 µM.
On to `COC(=O)C1CCN(C(=O)c2ccc(CS(=O)(=O)c3ccc4nc(N)sc4c3)cc2)CC1`, for which the “growth inhibition (GI)” value is “Non-Toxic”.

System in a further data set: not listed separately
Nature of the data set: Selectivity ratio of IC50 for Leishmania major pteridine reductase 1 to IC50 for N-terminal His-tagged Trypanosoma brucei pteridine reductase 1.
Conditions: not given
Consider `COC(=O)C1CCN(C(=O)c2ccc(CS(=O)(=O)c3ccc4nc(N)sc4c3)cc2)CC1`, for which the Ratio IC50 is 2 to 100.

As to `Nc1nc2c(C(=O)NCc3ccc(Cl)c(Cl)c3)cc(O)c(O)c2s1`, the Ratio IC50 lay within 2 to 100.

The test system of a further data set is Leishmania infantum. Nature of the data set: Growth inhibition of luciferase expressing Leishmania infantum axenic amastigotes infected in human THP1 cells at 10 uM measured after 72 hrs by steady-glo luminescence assay relative to control. Format: organism-based. Particulars: leishmania infantum, 72 h, 10 µM.
For `COC(=O)C1CCN(C(=O)c2ccc(CS(=O)(=O)c3ccc4nc(N)sc4c3)cc2)CC1`, the “growth inhibition (GI)” value was “Non-Toxic”.

On to `Nc1nc2c(C(=O)NCc3ccc(Cl)c(Cl)c3)cc(O)c(O)c2s1`, for which the “growth inhibition (GI)” value is recorded as “Non-Toxic”.

Another data set addresses Voltage-gated inwardly rectifying potassium channel KCNH2 (Homo sapiens, UniProt Q12809). Nature of the data set: Displacement of Tracer Red from human ERG by fluorescence polarization assay.
Conditions: not given
Background: Fluorescence polarisation rises when a labelled molecule tumbles more slowly, as on binding a larger partner.
Compound `COC(=O)C1CCN(C(=O)c2ccc(CS(=O)(=O)c3ccc4nc(N)sc4c3)cc2)CC1` registered an IC50 above 25 µM.

As for `Nc1nc2c(C(=O)NCc3ccc(Cl)c(Cl)c3)cc(O)c(O)c2s1`, the IC50 was above 25 µM.

Another data set addresses Cytochrome P450 2C19 (Homo sapiens, UniProt P33261). As to the kind of experiment: Inhibition of human CYP2C19 expressed in baculovirus infected insect cells using beetle D-luciferin as substrate preincubated for 30 mins followed by NADPH addition and measured after 30 mins by CYP450-Glo assay.
Conditions: not given
Compound `COC(=O)C1CCN(C(=O)c2ccc(CS(=O)(=O)c3ccc4nc(N)sc4c3)cc2)CC1` returned a concentration for half-maximal inhibition (IC50) below 10 µM.

`Nc1nc2c(C(=O)NCc3ccc(Cl)c(Cl)c3)cc(O)c(O)c2s1` yielded an IC50 above 25 µM.

System in the next data set: not listed separately
Nature of the data set: Cytotoxicity against human THP1 cells after 72 hrs by MTT assay. In kind it is cell-based, THP-1. Particulars: read-out: NOAEL. For orientation: Formazan colour is commonly taken as a measure of viable cells.
Regarding `COC(=O)C1CCN(C(=O)c2ccc(CS(=O)(=O)c3ccc4nc(N)sc4c3)cc2)CC1`, the MNTC at 72 h was above 25 µM.

Turning to `Nc1nc2c(C(=O)NCc3ccc(Cl)c(Cl)c3)cc(O)c(O)c2s1`, the MNTC at 72 h is above 25 µM.

For another data set, the target named is T1, Pteridine reductase 1 (Leishmania major) (UniProt Q01782).
T1 sequence (whole entry): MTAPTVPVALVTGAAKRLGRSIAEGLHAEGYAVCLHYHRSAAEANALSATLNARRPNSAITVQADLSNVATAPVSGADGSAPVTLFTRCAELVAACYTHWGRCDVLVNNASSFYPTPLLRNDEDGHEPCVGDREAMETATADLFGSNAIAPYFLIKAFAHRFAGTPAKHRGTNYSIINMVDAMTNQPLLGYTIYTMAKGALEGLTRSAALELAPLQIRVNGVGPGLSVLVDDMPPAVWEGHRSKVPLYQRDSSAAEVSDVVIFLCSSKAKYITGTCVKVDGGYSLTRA
As to the kind of experiment: Inhibition of Leishmania major pteridine reductase 1 at 50 uM using di-hydrobiopterine as substrate in presence of NADPH relative to control.
Conditions: not given
The procedure, abridged:
(§1)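 Photometric PTR1 assay with NADPH and dihydrobiopterin substrate. H₄B formation is coupled non-enzymatically to cytochrome c reduction, read as signal increase at 550 nm.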
Take `COC(=O)C1CCN(C(=O)c2ccc(CS(=O)(=O)c3ccc4nc(N)sc4c3)cc2)CC1`: the inhibition is above 60%.

Regarding `Nc1nc2c(C(=O)NCc3ccc(Cl)c(Cl)c3)cc(O)c(O)c2s1`, the inhibition is above 60%.

A further data set concerns Trypanosoma brucei. Nature of the data set: Inhibition of N-terminal His-tagged Trypanosoma brucei pteridine reductase 1 at 50 uM using di-hydrobiopterine as substrate measured at 1 min interval for 50 mins in presence of NADPH relative to control.
Conditions: not given
The procedure, abridged: as §1
With `COC(=O)C1CCN(C(=O)c2ccc(CS(=O)(=O)c3ccc4nc(N)sc4c3)cc2)CC1`, the inhibition is above 60%.

For the compound `Nc1nc2c(C(=O)NCc3ccc(Cl)c(Cl)c3)cc(O)c(O)c2s1`, the inhibition was above 60%.

The next data set has as its target Cytochrome P450 3A4 (Homo sapiens, UniProt P08684). Nature of the data set: Inhibition of human CYP3A4 expressed in baculovirus infected insect cells using beetle D-luciferin as substrate preincubated for 30 mins followed by NADPH addition and measured after 30 mins by CYP450-Glo assay.
Conditions: not given
In the case of `COC(=O)C1CCN(C(=O)c2ccc(CS(=O)(=O)c3ccc4nc(N)sc4c3)cc2)CC1`, the IC50 is below 10 µM.

In the case of `Nc1nc2c(C(=O)NCc3ccc(Cl)c(Cl)c3)cc(O)c(O)c2s1`, the IC50 is below 10 µM.

System in another data set: not listed separately
Nature of the data set: Mitochondrial toxicity in human 786-O cells measured after 6 hrs by MitoTracker Red chloromethyl-X-rosamine based assay.
Conditions: not given
In kind it is cell-based, 786-0.
As to `COC(=O)C1CCN(C(=O)c2ccc(CS(=O)(=O)c3ccc4nc(N)sc4c3)cc2)CC1`, the IC50 at 6 h is above 25 µM.

Compound `Nc1nc2c(C(=O)NCc3ccc(Cl)c(Cl)c3)cc(O)c(O)c2s1` had an IC50 at 6 h above 25 µM.

A further data set addresses T2, Pteridine reductase 1 (Leishmania major, UniProt Q01782).
T2 sequence (Q01782 whole entry): T1 sequence (whole entry)
As to the kind of experiment: Inhibition of Leishmania major pteridine reductase 1 using di-hydrobiopterine as substrate in presence of NADPH. Particulars: read-out: IC50. The essentials: as §1
For the compound `COC(=O)C1CCN(C(=O)c2ccc(CS(=O)(=O)c3ccc4nc(N)sc4c3)cc2)CC1`, the IC50 is 50 µM.

Consider `Nc1nc2c(C(=O)NCc3ccc(Cl)c(Cl)c3)cc(O)c(O)c2s1`, for which the half-maximal inhibitory concentration (IC50) was found to be 36.8 µM.

Target in a further data set: not listed separately
Nature of the data set: Inhibition of N-terminal His-tagged Trypanosoma brucei pteridine reductase 1 using di-hydrobiopterine as substrate measured at 1 min interval for 50 mins in presence of NADPH.
Conditions: not given
The procedure, abridged: as §1
As to `COC(=O)C1CCN(C(=O)c2ccc(CS(=O)(=O)c3ccc4nc(N)sc4c3)cc2)CC1`, the IC50 turned out to be 24.3 µM.

Consider `Nc1nc2c(C(=O)NCc3ccc(Cl)c(Cl)c3)cc(O)c(O)c2s1`, for which the half-inhibitory concentration (IC50) was determined as 32.3 µM.

A further data set addresses Cytochrome P450 2D6 (Homo sapiens, UniProt P10635). Nature of the data set: Inhibition of human CYP2D6 expressed in baculovirus infected insect cells using beetle D-luciferin as substrate preincubated for 30 mins followed by NADPH addition and measured after 30 mins by CYP450-Glo assay.
Conditions: not given
Compound `COC(=O)C1CCN(C(=O)c2ccc(CS(=O)(=O)c3ccc4nc(N)sc4c3)cc2)CC1` displayed an IC50 below 10 µM.

Regarding `Nc1nc2c(C(=O)NCc3ccc(Cl)c(Cl)c3)cc(O)c(O)c2s1`, the IC50 was below 10 µM.

For the next data set, the target named is T3, Cytochrome P450 1A2 (Homo sapiens, UniProt P05177).
T3 sequence (P05177 whole entry): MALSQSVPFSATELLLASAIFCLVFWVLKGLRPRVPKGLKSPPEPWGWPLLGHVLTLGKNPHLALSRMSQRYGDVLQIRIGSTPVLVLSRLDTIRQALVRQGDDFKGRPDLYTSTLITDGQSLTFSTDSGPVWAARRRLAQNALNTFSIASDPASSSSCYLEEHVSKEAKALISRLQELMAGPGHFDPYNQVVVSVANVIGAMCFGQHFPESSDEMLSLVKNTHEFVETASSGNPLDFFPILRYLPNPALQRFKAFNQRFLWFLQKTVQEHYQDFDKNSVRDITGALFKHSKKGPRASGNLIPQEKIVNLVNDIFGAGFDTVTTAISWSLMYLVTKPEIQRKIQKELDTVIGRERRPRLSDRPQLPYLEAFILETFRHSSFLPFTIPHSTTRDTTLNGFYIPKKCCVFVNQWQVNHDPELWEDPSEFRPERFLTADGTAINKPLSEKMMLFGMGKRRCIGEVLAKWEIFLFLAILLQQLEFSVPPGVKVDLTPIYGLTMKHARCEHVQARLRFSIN
Nature of the data set: Inhibition of human CYP1A2 expressed in baculovirus infected insect cells using beetle D-luciferin as substrate preincubated for 30 mins followed by NADPH addition and measured after 30 mins by CYP450-Glo assay.
Conditions: not given
On to `COC(=O)C1CCN(C(=O)c2ccc(CS(=O)(=O)c3ccc4nc(N)sc4c3)cc2)CC1`, for which the IC50 was above 25 µM.

In the case of `Nc1nc2c(C(=O)NCc3ccc(Cl)c(Cl)c3)cc(O)c(O)c2s1`, the IC50 is above 25 µM.

The record behind these values is ChEMBL document CHEMBL4387708, “Enhancement of Benzothiazoles as Pteridine Reductase-1 Inhibitors for the Treatment of Trypanosomatidic Infections” (J Med Chem, 2019).
